Yeast lifespan up – yeast lifespan extension; S. cerevisiae growth with nicotinamide, OD615; deaD strain in restrictive glucose medium; inhibition of the nicotinamide effect, % at 10 µM; actives 0.68% (n = 130,000);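 active = inhibition above a set limit, placed 3 SD over the median of all compounds, cut at about 26% in these data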;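 note: 0% = nicotinamide-treated wells and 100% = cells grown without nicotinamide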
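System: DeaD-strain S. cerevisiae / Buffer or medium: CSMM-D, restrictive glucose (dextrose) synthetic minimal medium / Probe or stimulus: nicotinamide, 1.5 mM, co-present with compound / Compound: one concentration, 10 µM, DMSO 0.25% / Incubation: 48 h compound exposure at 30 °C, humidified / Technique: optical density (absorbance) at 615 nm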
NCF1 inh – p47phox (human) inhibition; inhibition, % at 24.7 µM; P14598; AID 1274; p47phox/p22phox peptide binding, fluorescence polarization, 2 h; actives 0.53% (n = 220,000);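 active = inhibition above about 30%, limit read from the data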;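 note: 0% = p47phox with labelled peptide and 100% = labelled peptide alone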
Tb hexokinase – blocks Trypanosoma brucei hexokinase 1 activity; inhibition, % at 10 µM; actives 0.11% (n = 220,000); recombinant TbHK1, G6PDH-coupled NADH A340;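 active = inhibition of 50% or more in the single-dose primary screen; inactive = inhibition below 50%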
BB579 growth dn – yeast BB579 growth reduction in restrictive medium. S. cerevisiae BB579 growth, OD615, 48 h. inhibition, % at 10 µM. actives 0.51% (n = 140,000). AID 804;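 active = inhibition above a set limit, 3 SD over the mean compound inhibition, cut at about 44% in these data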
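Assay system – yeast BB579 (DeaD) · Dosing – single compound dose of 10 µM, 0.25% DMSO final · Detection – OD615 turbidity measurement · Buffer or medium – CSMM-D restrictive synthetic medium containing dextrose (glucose) · Benchmarks – positive control amphotericin B 10 µg/mL · Incubation – 48 h exposure, 30 °C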
SDO1 yeast rescue – compounds rescuing growth of sdo1-depleted yeast, bone marrow failure model | z-score at 10 µM | actives 0.21% (n = 140,000) | AID 817 | S. cerevisiae sdo1-depleted JHY4D growth rescue, OD600 30 h; stronger effect = higher value; pdr5 snq2 efflux-pump mutant strain;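 active = z-score above 3 at both the 24 hr and the 30 hr optical density reads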;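 note: z-score against mean and SD of all compound wells on the same plate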
RBBP9 inh – blocks human serine hydrolase RBBP9 | AID 1515 | O75884 | actives 0.2% (n = 220,000) | recombinant RBBP9, FP-Rh probe fluorescence polarization | inhibition, % at 7.94 µM;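 active = inhibition above the campaign mean of all tested compounds plus 3 SD, cut at about 14% in these data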;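 note: plate controls were DMSO wells with RBBP9 for no effect and wells lacking RBBP9 protein for full effect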
Target sequence (O75884 whole entry, looked up): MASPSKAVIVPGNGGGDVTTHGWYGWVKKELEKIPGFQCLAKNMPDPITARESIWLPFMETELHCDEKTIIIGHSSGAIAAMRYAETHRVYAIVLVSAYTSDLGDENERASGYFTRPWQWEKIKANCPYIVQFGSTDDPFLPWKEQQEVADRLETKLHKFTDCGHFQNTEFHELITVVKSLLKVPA
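Measured by – fluorescence polarization · Test system – RBBP9 protein · Input – 2.5 µM RBBP9 dispensing solution, before mixing · Measure – percent inhibition from mP, scaled between DMSO and no-protein wells · Benchmarks – DMSO-treated enzyme wells and wells lacking RBBP9 · Times – preincubation 30 min plus labeling 45 min at 25 °C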
G6PDH counter – Leuconostoc glucose-6-phosphate dehydrogenase inhibition, counter-screen | shares compounds with Tb hexokinase | inhibition, % at 10 µM | actives 7% (n = 210) | purified G6PDH, NADH absorbance, 1 h | AID 2516;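 active = at least 50% inhibition in the glucose-6-phosphate dehydrogenase coupled counterscreen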
TbHK1 rescreen – T. brucei hexokinase 1 inhibition, rescreen | shares compounds with Tb hexokinase | recombinant TbHK1, G6PDH-coupled NADH A340 absorbance | inhibition, % at 10 µM | actives 10% (n = 210);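 active = inhibition of at least 50% in both of the two screening runs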;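 note: 0% and 100% set by the maximum and minimum signal control wells on each plate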
RBBP9 confirm – confirmation of human RBBP9 inhibitors; AID 1537; recombinant RBBP9, FP-Rh probe fluorescence polarization; inhibition, % at 7.94 µM; shares compounds with RBBP9 inh; actives 36% (n = 410);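 active = inhibition above the hit cutoff derived for the primary screen, cut at about 15% in these data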;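 note: 0% = RBBP9 with DMSO and 100% = wells lacking RBBP9 protein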
An asterisk follows results filed as active. Shown are actives, neighbours in structure and some others; about 1.6% of the full set was active somewhere.

What do the screens show for `CN=c1scc(-c2cccs2)n1/N=C/c1ccc(O)c(O)c1O`?
Yeast lifespan up: -5.9; NCF1 inh: -0.1; Tb hexokinase: 0.5; BB579 growth dn: -19.4; SDO1 yeast rescue: 0.33; RBBP9 inh: 32.4*; RBBP9 confirm: 83.1*

Results for O=C(CSc1c(F)c(F)cc(F)c1F)Nc1ccc(C2SCCS2)cc1 ?
NCF1 inh: -24.2; Tb hexokinase: 24.3; RBBP9 inh: 1.0

How did Nc1cc(C(=O)O)ccc1Sc1ccccc1C(=O)O do in these assays?
NCF1 inh: -2.4; Tb hexokinase: -8.0; RBBP9 inh: 3.8

How did CCOc1cccc2c1OC1(C)CC2NC(=O)N1c1cccc(F)c1 (stereo not drawn) do in these assays?
Yeast lifespan up: -8.7; NCF1 inh: 8.6; Tb hexokinase: 56.9*; BB579 growth dn: -34.8; SDO1 yeast rescue: 1.02; RBBP9 inh: -11.5; G6PDH counter: -4.8; TbHK1 rescreen: -1.2

Results for CCOC(=O)C(C(C)=O)c1c(Br)c(O)c(O)c2c(C(=O)c3ccc(C)cc3)coc12 (stereo not drawn) ?
NCF1 inh: -15.6; Tb hexokinase: 2.6; BB579 growth dn: -59.3; SDO1 yeast rescue: -0.68; RBBP9 inh: 23.7*; RBBP9 confirm: 17.3*

Results for O=C(Cc1sc(Nc2ccccc2)nc1-c1ccccc1)NCc1ccccn1 ?
NCF1 inh: -20.4; Tb hexokinase: -7.8; RBBP9 inh: -1.8

What do the screens show for `Nc1nc(SCC(=O)N2CCCCCC2)[nH]c(=O)c1NC(=O)c1ccco1`?
NCF1 inh: -16.0; Tb hexokinase: -7.0; RBBP9 inh: 14.9*; RBBP9 confirm: 63.6*

What do the screens show for `COc1cc(C2CC(c3cccnc3)=NN2c2ccc(F)cc2)cc(OC)c1OC` (stereo not drawn)?
NCF1 inh: -12.1; Tb hexokinase: -3.6; RBBP9 inh: 0.1

How did CCCc1nnc(NC(=O)CN2CCN(C)CC2)s1 do in these assays?
Yeast lifespan up: -6.8; NCF1 inh: -4.5; Tb hexokinase: -6.4; BB579 growth dn: -52.8; SDO1 yeast rescue: -0.53; RBBP9 inh: 16.7*; RBBP9 confirm: 4.5

How did COc1ccccc1C(=O)COC(=O)c1ccccc1OCC(=O)Nc1ccc(SC(F)F)cc1 do in these assays?
Yeast lifespan up: 3.9; NCF1 inh: -73.0; Tb hexokinase: -3.7; BB579 growth dn: -8.4; SDO1 yeast rescue: -0.81; RBBP9 inh: -1.5

How did CCn1c(SCC(=O)N2CCc3ccccc32)nnc1-c1c[nH]c2ccccc12 do in these assays?
Yeast lifespan up: 19.6; NCF1 inh: -7.4; Tb hexokinase: -0.5; BB579 growth dn: -68.3; SDO1 yeast rescue: 0.17; RBBP9 inh: -1.9

How did CN1CCN(C(=O)C2CCC(CNS(=O)(=O)c3cccc4cccnc34)CC2)CC1 (stereo not drawn) do in these assays?
Yeast lifespan up: -2.5; NCF1 inh: -8.3; Tb hexokinase: 6.2; BB579 growth dn: -15.2; SDO1 yeast rescue: -0.55; RBBP9 inh: 0.6

Results for O=C1CCC(=O)N1c1ccc(-c2nc3sc4c(c3c(=O)o2)CCC4)cc1 ?
NCF1 inh: -4.2; Tb hexokinase: -16.3; RBBP9 inh: 15.0*; RBBP9 confirm: 9.8

What do the screens show for `CC(C)OC(=O)n1c(=S)oc2ccccc21`?
Yeast lifespan up: -7.9; NCF1 inh: 5.3; Tb hexokinase: 6.2; BB579 growth dn: 42.0; SDO1 yeast rescue: 0.11; RBBP9 inh: 7.3

How did COc1ccc(/C=C/C(=O)NC(=S)NNC(=O)Cc2cccs2)cc1OC do in these assays?
Yeast lifespan up: -0.8; NCF1 inh: -4.4; Tb hexokinase: -28.1; BB579 growth dn: -61.1; SDO1 yeast rescue: -0.27; RBBP9 inh: 14.9*; RBBP9 confirm: 9.3

How did O=C1c2ccccc2C(=O)N1/N=C/c1ccc(O)c(O)c1O do in these assays?
NCF1 inh: -3.4; Tb hexokinase: -4.8; RBBP9 inh: 19.7*; RBBP9 confirm: 45.0*

Results for NNC(=O)c1cc(-c2ccc(N)cc2)nc2ccc(Br)cc12 ?
NCF1 inh: -10.7; Tb hexokinase: -35.9; RBBP9 inh: 14.8*; RBBP9 confirm: 68.5*
